Reference: ChEMBL document CHEMBL1155442, “Click chemistry approach to new N-substituted aminocyclitols as potential pharmacological chaperones for Gaucher disease” (J Med Chem, 2010)
Activity calls are given as the source filed them. The rule behind the calls is not given here.

Experiments:
[1] = biological target: T1, Lysosomal acid glucosylceramidase (Homo sapiens) (UniProt P04062); assay: Binding affinity to recombinant beta-glucocerebrosidase assessed as enzymatic activity at 150 uM after 20 mins by thermal stabilization assay relative to control
T1 sequence (whole entry): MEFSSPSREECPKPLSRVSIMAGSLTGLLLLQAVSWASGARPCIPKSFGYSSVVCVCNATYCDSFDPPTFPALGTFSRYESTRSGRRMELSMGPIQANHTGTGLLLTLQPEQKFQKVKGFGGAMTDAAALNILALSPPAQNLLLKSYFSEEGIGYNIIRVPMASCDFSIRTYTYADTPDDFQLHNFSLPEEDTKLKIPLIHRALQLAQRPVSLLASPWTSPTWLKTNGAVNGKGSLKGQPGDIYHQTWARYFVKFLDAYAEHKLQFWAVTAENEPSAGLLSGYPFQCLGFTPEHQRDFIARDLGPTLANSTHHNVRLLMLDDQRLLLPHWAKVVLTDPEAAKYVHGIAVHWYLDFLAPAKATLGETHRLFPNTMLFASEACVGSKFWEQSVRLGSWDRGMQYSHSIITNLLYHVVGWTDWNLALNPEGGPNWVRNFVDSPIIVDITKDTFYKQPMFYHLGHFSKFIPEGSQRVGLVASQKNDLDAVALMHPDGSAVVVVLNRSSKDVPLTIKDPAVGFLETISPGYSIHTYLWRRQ

[2] = biological target: T1, Lysosomal acid glucosylceramidase (Homo sapiens); assay: Binding affinity to recombinant beta-glucocerebrosidase assessed as enzymatic activity at 50 uM after 20 mins by thermal stabilization assay relative to control
[3] = biological target: T1, Lysosomal acid glucosylceramidase (Homo sapiens); assay: Binding affinity to recombinant beta-glucocerebrosidase assessed as enzymatic activity at 100 uM after 40 mins by thermal stabilization assay relative to control
[4] = biological target: T1, Lysosomal acid glucosylceramidase (Homo sapiens); assay: Binding affinity to recombinant beta-glucocerebrosidase assessed as enzymatic activity at 100 uM after 60 mins by thermal stabilization assay relative to control
[5] = biological target: T2, Lysosomal acid glucosylceramidase (Homo sapiens, UniProt P04062); assay: Inhibition of recombinant beta-glucocerebrosidase at pH 5.2 after 10 mins by fluorimetry
T2 sequence (P04062 whole entry): T1 sequence (whole entry)

[6] = biological target: T1, Lysosomal acid glucosylceramidase (Homo sapiens); assay: Binding affinity to recombinant beta-glucocerebrosidase assessed as enzymatic activity at 150 uM after 60 mins by thermal stabilization assay relative to control
[7] = biological target: T1, Lysosomal acid glucosylceramidase (Homo sapiens); assay: Binding affinity to recombinant beta-glucocerebrosidase assessed as enzymatic activity at 150 uM after 40 mins by thermal stabilization assay relative to control
[8] = Cytotoxicity against human fibroblast at 300 uM after 24 hrs by MTT assay; type: cell-based
[9] = biological target: T1, Lysosomal acid glucosylceramidase (Homo sapiens); assay: Binding affinity to recombinant beta-glucocerebrosidase assessed as enzymatic activity at 100 uM after 20 mins by thermal stabilization assay relative to control
[10] = biological target: T2, Lysosomal acid glucosylceramidase; assay: Competitive inhibition of beta-glucocerebrosidase at pH 5.2 by Lineweaver-Burke plot analysis
[11] = biological target: T1, Lysosomal acid glucosylceramidase (Homo sapiens); assay: Binding affinity to recombinant beta-glucocerebrosidase assessed as enzymatic activity at 50 uM after 60 mins by thermal stabilization assay relative to control
[12] = biological target: T1, Lysosomal acid glucosylceramidase (Homo sapiens); assay: Binding affinity to recombinant beta-glucocerebrosidase assessed as enzymatic activity at 50 uM after 40 mins by thermal stabilization assay relative to control
[13] = biological target: T2, Lysosomal acid glucosylceramidase; assay: Inhibition of recombinant beta-glucocerebrosidase after 10 mins by fluorimetry
Summary of the method: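 Imiglucerase (0.1 mg/mL stock) in McIlvaine buffer, pH 5.2 or 7.4, with 0.2% sodium taurocholate and 0.1% Triton X-100. Preincubated 30 min at 37 °C with or without inhibitor. Then 4 mM 4-methylumbelliferyl-β-D-glucopyranoside added for 10 min at 37 °C. Stopped with glycine/NaOH pH 10.6; 4-MU read at ex 355/em 460 nm. IC50 from % activity vs log[I], at least five concentrations.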

[14] = biological target: T3, Beta-galactosidase (Bos taurus) (UniProt Q58D55); assay: Inhibition of bovine liver beta-galactosidase at 0.1 mM
T3 sequence (whole entry): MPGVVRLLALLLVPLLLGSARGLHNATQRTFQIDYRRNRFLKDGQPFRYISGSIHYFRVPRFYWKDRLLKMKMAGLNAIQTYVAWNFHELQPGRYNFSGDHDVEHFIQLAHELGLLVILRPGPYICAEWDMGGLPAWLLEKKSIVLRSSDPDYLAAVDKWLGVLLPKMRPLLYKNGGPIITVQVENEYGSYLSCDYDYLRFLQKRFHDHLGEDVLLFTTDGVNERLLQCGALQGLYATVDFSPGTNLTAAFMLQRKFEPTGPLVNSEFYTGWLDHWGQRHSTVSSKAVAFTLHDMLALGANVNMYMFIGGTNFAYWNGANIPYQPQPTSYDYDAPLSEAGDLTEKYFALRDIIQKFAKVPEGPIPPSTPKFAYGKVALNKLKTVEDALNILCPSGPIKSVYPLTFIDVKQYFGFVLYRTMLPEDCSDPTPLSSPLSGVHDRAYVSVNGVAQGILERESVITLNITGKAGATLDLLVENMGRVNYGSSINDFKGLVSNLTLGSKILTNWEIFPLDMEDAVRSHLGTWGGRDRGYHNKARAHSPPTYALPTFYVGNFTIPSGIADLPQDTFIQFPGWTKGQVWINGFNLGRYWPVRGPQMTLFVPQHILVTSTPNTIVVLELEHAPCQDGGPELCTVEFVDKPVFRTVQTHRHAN

Saccharomyces cerevisiae = assay: Inhibition of yeast alpha-glucosidase at 0.1 mM
Prunus dulcis = assay: Inhibition of sweet almond beta-glucosidase at 0.1 mM
[15] = Dissociation constant, pKa of the compound; type: physicochemical
Oryza sativa [16] = assay: Inhibition of rice alpha-glucosidase at 0.1 mM
[17] = biological target: T2, Lysosomal acid glucosylceramidase; assay: Inhibition of recombinant beta-glucocerebrosidase at pH 7.4 after 10 mins by fluorimetry
[18] = Cytotoxicity against human fibroblast after 24 hrs by MTT assay; type: cell-based; conditions: human fibroblasts
[19] = biological target: T1, Lysosomal acid glucosylceramidase (Homo sapiens); assay: Inhibition of beta-glucocerebrosidase in human fibroblast at 50 uM after 24 hrs by fluorescence assay
Summary of the method: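 Wild-type human fibroblasts exposed to compound for 24 h (10, 20 or 50 μM, as listed) with 5 mM substrate. Cellular GCase activity then measured.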

Oryza sativa [20] = assay: Inhibition of rice alpha-galactosidase at 0.1 mM

Row | SMILES | IC50 [5] | Activity [8] | Ki [10] | IC50 [13] | inhibition [14] | inhibition (Saccharomyces cerevisiae) | inhibition (Prunus dulcis) | pKa [15] | inhibition (Oryza sativa [16]) | IC50 [17] | CC50 at 24 h [18] | inhibition [19] | inhibition (Oryza sativa [20]) | further results
1 | CCCCCCCCCCN[C@H]1[C@H](O)[C@@H](O)[C@H](O)[C@@H](O)[C@@H]1O | 1.8 µM | Non-toxic | 0.3 µM | – | – | – | – | – | – | – | – | – | – | fold change (FC) [1]: 1.99; fold change (FC) [2]: 1.29; fold change (FC) [3]: 4.49; fold change (FC) [4]: 4.89; fold change (FC) [6]: 11.3; fold change (FC) [7]: 5.85; fold change (FC) [9]: 1.84; fold change (FC) [11]: 2.24; fold change (FC) [12]: 2.33
2 | CCCCCCCCn1cc(CCCN[C@H]2[C@H](O)[C@@H](O)[C@H](O)[C@@H](O)[C@@H]2O)nn1 | 35.4 µM | – | 19.9 µM | 35.5 µM | inactive | inactive | inactive | 9.4 | inactive | 18.2 µM | 97 µM | 40% | inactive | –
3 | CCCCCCCCn1cc(CN[C@H]2[C@H](O)[C@@H](O)[C@H](O)[C@@H](O)[C@@H]2O)nn1 | 1 µM | Non-toxic | 1.8 µM | 1.05 µM | inactive | inactive | inactive | 7.7 | inactive | 1.1 µM | – | 20% | inactive | –
4 | O[C@@H]1[C@@H](O)[C@H](O)[C@@H](NCc2cn(CCc3ccccc3)nn2)[C@H](O)[C@H]1O | 10.8 µM | Non-toxic | 19.1 µM | 10.7 µM | inactive | inactive | inactive | 7.8 | inactive | 25 µM | – | < 5% | inactive | –
5 | CCCCCCCCCCn1cc(CCCN[C@H]2[C@H](O)[C@@H](O)[C@H](O)[C@@H](O)[C@@H]2O)nn1 | 3.5 µM | – | 7.6 µM | 3.47 µM | inactive | inactive | inactive | 9.9 | inactive | 1.2 µM | 170 µM | 20% | inactive | –
6 | CCCCCCCCn1cc(CCN[C@H]2[C@H](O)[C@@H](O)[C@H](O)[C@@H](O)[C@@H]2O)nn1 | 167 µM | Non-toxic | – | 166 µM | inactive | inactive | inactive | 9.1 | inactive | 55.9 µM | – | < 5% | inactive | –
